Laboratory results published in ChEMBL document CHEMBL1134582 (J Med Chem, 2001).

Biological target: T1, Adenosine receptor A1 (Homo sapiens) (UniProt P30542)
T1 sequence (whole entry): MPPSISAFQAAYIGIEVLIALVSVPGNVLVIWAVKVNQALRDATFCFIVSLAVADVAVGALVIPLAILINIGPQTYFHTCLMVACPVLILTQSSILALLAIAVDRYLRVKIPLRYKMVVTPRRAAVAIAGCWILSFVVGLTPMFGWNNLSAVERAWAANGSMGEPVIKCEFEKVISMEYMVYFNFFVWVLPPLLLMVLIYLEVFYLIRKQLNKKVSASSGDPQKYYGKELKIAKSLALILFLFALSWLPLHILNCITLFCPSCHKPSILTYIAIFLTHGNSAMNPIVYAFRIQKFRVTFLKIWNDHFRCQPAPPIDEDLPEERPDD
Experiment: Inhibition of Forskolin (10 nM) induced cAMP production at human Adenosine A1 receptor (compared to CPA in CHO cells)
Type: cell-based
Details: in the assay text read “10 µM” for “10 nM”
Method in brief: (§1)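 Cells expressing the human receptor (A1 in CHO) were grown overnight as monolayers and kept in DMEM/HEPES at pH 7.4. […] Forskolin was added at 10 µM (final) for 15 min. cAMP was measured by binding-protein assay. […] Mean ±SEM, n=3.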

| Structure (SMILES) | inhibition |
| --- | --- |
| Nc1ncnc2c1ncn2[C@@H]1O[C@H](COC2CC2)[C@@H](O)[C@H]1O | 61% |
| CCOC[C@H]1O[C@@H](n2cnc3c(NCc4cccc(I)c4)ncnc32)[C@H](O)[C@@H]1O | 6% |
| CCOC[C@H]1O[C@@H](n2cnc3c(NC4CCCC4)ncnc32)[C@H](O)[C@@H]1O | 69% |
| O[C@@H]1[C@H](O)[C@@H](COC2CC2)O[C@H]1n1cnc2c(NC3CCCC3)nc(Cl)nc21 | 43% |
| Nc1nc(Cl)nc2c1ncn2[C@@H]1O[C@H](COC2CC2)[C@@H](O)[C@H]1O | 49% |
| CCOC[C@H]1O[C@@H](n2cnc3c(N)nc(Cl)nc32)[C@H](O)[C@@H]1O | 67% |
| COC[C@H]1O[C@@H](n2cnc3c(NCc4cccc(I)c4)ncnc32)[C@H](O)[C@@H]1O | 53% |
| COC[C@H]1O[C@@H](n2cnc3c(NC4CCCC4)nc(Cl)nc32)[C@H](O)[C@@H]1O | 73% |
| COC[C@H]1O[C@@H](n2cnc3c(N)nc(Cl)nc32)[C@H](O)[C@@H]1O | 78% |
| COC[C@H]1O[C@@H](n2cnc3c(NCc4cccc(I)c4)nc(Cl)nc32)[C@H](O)[C@@H]1O | 37% |
| COC[C@H]1O[C@@H](n2cnc3c(NC4CCCC4)ncnc32)[C@H](O)[C@@H]1O | 74% |
| CCOC[C@H]1O[C@@H](n2cnc3c(NC4CCCC4)nc(Cl)nc32)[C@H](O)[C@@H]1O | 62% |
| O[C@@H]1[C@H](O)[C@@H](COC2CC2)O[C@H]1n1cnc2c(NC3CCCC3)ncnc21 | 62% |
| CCOC[C@H]1O[C@@H](n2cnc3c(N)ncnc32)[C@H](O)[C@@H]1O | 57% |

Biological target: T1, Adenosine receptor A1 (Homo sapiens)
Experiment: Inhibition of 10 nM Forskolin-induced cAMP production at human Adenosine A1 receptor compared to CPA in CHO cells
Type: functional, cell-based
Details: in the assay text read “10 µM” for “10 nM”
Method in brief: as §1

| Structure (SMILES) | inhibition |
| --- | --- |
| COC[C@H]1O[C@@H](n2cnc3c(N)ncnc32)[C@H](O)[C@@H]1O | 75% |
| OC[C@H]1O[C@@H](n2cnc3c(NC4CCCC4)ncnc32)[C@H](O)[C@@H]1O | 69% |

Biological target: T2, Adenosine receptor A3 (Homo sapiens) (UniProt P0DMS8)
T2 sequence (whole entry): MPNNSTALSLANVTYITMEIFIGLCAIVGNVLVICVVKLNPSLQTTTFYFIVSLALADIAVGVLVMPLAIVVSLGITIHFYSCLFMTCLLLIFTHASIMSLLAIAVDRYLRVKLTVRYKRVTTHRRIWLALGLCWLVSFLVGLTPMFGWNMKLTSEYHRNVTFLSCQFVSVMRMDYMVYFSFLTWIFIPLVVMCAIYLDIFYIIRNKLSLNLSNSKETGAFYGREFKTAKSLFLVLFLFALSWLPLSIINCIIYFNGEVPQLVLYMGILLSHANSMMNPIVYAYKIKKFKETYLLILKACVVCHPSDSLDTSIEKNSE
Experiment: Agonistic activity expressed as the amount of [35S]GTP gamma-S bound at adenosine A3 receptor
Type: functional
Details: not given
Method in brief: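 Membranes from CHO cells expressing the human A3 receptor (1–1.5 µg protein) were incubated with 1 µM GDP and no NaCl for 90 min at 25 °C. Mean ±SEM, n=3.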

| Structure (SMILES) | Activity |
| --- | --- |
| CCNC(=O)[C@H]1O[C@@H](n2cnc3c(N)ncnc32)[C@H](O)[C@@H]1O | 100 |

Biological target: T2, Adenosine receptor A3 (Homo sapiens)
Experiment: Agonistic activity expressed as the amount of [35S]GTP gamma-S bound +1 uM NECA at adenosine A3 receptor
Type: functional
Details: not given
Method in brief: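 Human A3 receptor in CHO-cell membranes (1–1.5 µg) was incubated with 1 µM GDP and no NaCl for 90 min at 25 °C. Mean ±SEM, n=3.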

| Structure (SMILES) | Activity |
| --- | --- |
| CCNC(=O)[C@H]1O[C@@H](n2cnc3c(N)ncnc32)[C@H](O)[C@@H]1O | 100 |

Biological target: T3, Adenosine receptor A1 (Rattus norvegicus) (UniProt P25099)
T3 sequence (whole entry): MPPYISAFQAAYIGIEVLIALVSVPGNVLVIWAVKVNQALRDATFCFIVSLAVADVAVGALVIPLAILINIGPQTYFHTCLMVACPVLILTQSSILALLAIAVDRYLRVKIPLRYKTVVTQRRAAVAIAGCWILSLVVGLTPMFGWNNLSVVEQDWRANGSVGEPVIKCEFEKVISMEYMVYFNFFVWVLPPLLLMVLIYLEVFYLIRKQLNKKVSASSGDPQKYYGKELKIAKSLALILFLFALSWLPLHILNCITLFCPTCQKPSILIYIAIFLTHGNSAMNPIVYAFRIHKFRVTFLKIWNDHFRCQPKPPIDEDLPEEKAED
Experiment: Agonistic activity expressed as the amount of [35S]-GTP gamma-S bound +1 uM CPA at rat Adenosine A1 receptor
Type: functional
Details: not given
Method in brief: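 Rat cortex membranes (2 µg protein) were incubated with 10 µM GDP and 100 mM NaCl for 90 min at 25 °C. Mean ±SEM, n=3.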

| Structure (SMILES) | Activity |
| --- | --- |
| OC[C@H]1O[C@@H](n2cnc3c(NC4CCCC4)ncnc32)[C@H](O)[C@@H]1O | 100 |

Biological target: T3, Adenosine receptor A1 (Rattus norvegicus)
Experiment: Agonistic activity expressed as the amount of [35S]-GTP gamma-S bound at rat Adenosine A1 receptor
Type: functional
Details: not given
Method in brief: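 [35S]GTPγS binding used 2 µg of rat cortex membrane protein with 10 µM GDP and 100 mM NaCl, incubated 90 min at 25 °C. Mean ±SEM, n=3.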

| Structure (SMILES) | Activity |
| --- | --- |
| OC[C@H]1O[C@@H](n2cnc3c(NC4CCCC4)ncnc32)[C@H](O)[C@@H]1O | 100 |
